B1: Osa-1-4 twister ribozyme (parent)
chain: CCGCCUAACACUGCCAAUGCCGGUCCCAAGCCCGGAUAAAAGUGGAGGGGGCGG

Variants of: B1
Test: self-cleavage, relative activity (ratio to wild type); higher = more cleavage; co-transcriptional
In short: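 For each read, cleavage status was taken from whether upstream sequence was present. The reads came from an Oryza sativa twister ribozyme of 54 nucleotides, whose DNA template was synthesised with 97 % wild-type base and 1 % of each other base at the 48 positions downstream of the cleavage site. The template was transcribed in vitro at 37 °C for 2 h with co-transcriptional self-cleavage, and the RNA was reverse-transcribed using a template-switching oligonucleotide, PCR-amplified and deep-sequenced. Relative activity is the fraction cleaved normalised to wild type.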

Variant | self-cleavage
A38G G30U | 0.04
A38G G30A | 0.05
A38G G30C | 0.04
A39G A46U | 0.09
A39G A46G | 0.06
A39G A46C | 0.05
A38U G54A | 0.93
A38U G54U | 0.95
A38U G54C | 0.89
A38U A7G | 0.24
A38U A7U | 0.12
A38U A7C | 0.05
A39C C31G | 0.08
A39C C31U | 0.53
A39C C31A | 0.04
A38U C15A | 0.23
A38U C15G | 0.25
A38U C15U | 0.21
A38U C26U | 0.92
A38U C26G | 0.09
A38U C26A | 0.04
A39C A40U | 0.85
A39C A40G | 0.59
A39C A40C | 0.1

Variant | self-cleavage
A39C G49C | 0.06
A39C G49A | 0.07
A39C G49U | 0.06
A38U G47A | 0.18
A38U G47U | 0.19
A38U G47C | 0.08
A39C C11U | 0.74
A39C C11A | 0.26
A39C C11G | 0.21
A39C G50U | 1
A39C G50C | 0.67
A39C G50A | 0.64
A38U C11A | 0.78
A38U C11G | 0.59
A38U C11U | 0.97
A38G G54A | 0.92
A38G G54C | 0.94
A38G G54U | 0.94
A39C C9G | 0.34
A39C C9A | 0.28
A39C C9U | 0.55
A39C C25G | 0.06
A39C C25A | 0.06
A39C C25U | 0.33

Variant | self-cleavage
A39C U37G | 0.98
A39C U37A | 0.92
A39C U37C | 1.02
A38U G53A | 0.81
A38U G53C | 0.09
A38U G53U | 0.27
A38U G23C | 0.07
A38U G23U | 0.07
A38U G23A | 0.33
A39C C21G | 0.08
A39C C21U | 0.97
A39C C21A | 0.22
A38U A39U | 0.97
A38U A39G | 0.64
A38U A39C | 0.96
A38G U12A | 0.88
A38G U12C | 0.42
A38G U12G | 0.41
A39G A8G | 0.35
A39G A8U | 0.17
A39G A8C | 0.08
A39G C20A | 0.91
A39G C20G | 0.13
A39G C20U | 0.96

Variant | self-cleavage
A39C C32U | 0.08
A39C C32A | 0.08
A39C C32G | 0.1
A38U | 1.01
A38U G48A | 0.1
A38U G48C | 0.08
A38U G48U | 0.08
A39G C25A | 0.07
A38U G35C | 0.13
A38U G35A | 0.83
A38U G35U | 0.89
A38U G49A | 0.12
A38U G49U | 0.09
A38U G49C | 0.05
A38U U24G | 0.03
A38U U24A | 0.14
A38U U24C | 0.25
A38G U37A | 1
A38G U37C | 1.05
A38G U37G | 1
A38G G50U | 1
A38G G50C | 1
A38G G50A | 0.74
A39G C15U | 0.21

Variant | self-cleavage
A39G C15A | 0.41
A39G C15G | 0.31
A38U C32U | 0.11
A38U C32G | 0.12
A38U C32A | 0.08
A38U U37A | 1.03
A38U U37C | 1.04
A38U U37G | 1.03
A39C G30A | 0.04
A39C G30U | 0.03
A39C G30C | 0.04
A38U C52G | 0.98
A38U C52U | 1.01
A38U C52A | 1
A38U G45U | 0.09
A38U G45A | 0.23
A38U G45C | 0.06
A38U G19A | 0.57
A38U G19U | 0.22
A38U G19C | 0.04
A38U C31U | 0.75
A38U C31G | 0.08
A38U C31A | 0.03
A39C G42A | 0.1

Variant | self-cleavage
A39C G42C | 0.09
A39C G42U | 0.05
A38G U18A | 0.92
A38G U18C | 0.97
A38G U18G | 0.84
A38U G13U | 0.03
A38U G13C | 0.03
A38U G13A | 0.11
A39G A7U | 0.08
A39G A7C | 0.04
A39G A7G | 0.31
A39C G23A | 0.12
A39C G23C | 0.04
A39C G23U | 0.05
A38U C21G | 0.06
A38U C21U | 0.99
A38U C21A | 0.53
A39C G34A | 0.63
A39C G34U | 0.42
A39C G34C | 0.2
A39C U24A | 0.05
A39C U24G | 0.03
A39C U24C | 0.06
A38G G51C | 0.11

Variant | self-cleavage
A38G G51U | 0.36
A38G G51A | 0.72
A38U C33A | 0.1
A38U C33U | 0.79
A38U C33G | 0.05
A38U U12G | 0.31
A38U U12C | 0.4
A38U U12A | 0.86
A38G G42U | 0.12
A38G G42C | 0.23
A38G G42A | 0.7
A38U G34C | 0.5
A38U G34U | 0.77
A38U G34A | 0.78
A39C C26U | 0.35
A39C C26A | 0.04
A39C C26G | 0.07
A39C C33A | 0.06
A39C C33G | 0.07
A39C C33U | 0.38
A38U A41U | 0.98
A38U A41G | 0.64
A38U A41C | 0.89
